# Results published in ChEMBL document CHEMBL2163252, “Azapeptide analogues of the growth hormone releasing peptide 6 as cluster of differentiation 36 receptor ligands with reduced affinity for the growth hormone secretagogue receptor 1a” (J Med Chem, 2012).
# Starred links: 1 amine or outer side, 2 acyl side, 3 side chain; linkers in the order of their positions; H or OH if unused. Non-standard residues stand in square brackets, D forms with d. Residues, ends and D or L forms follow the SMILES beside them. Haic = O=C1[C@@H](N[*:1])CCc2cccc3c2N1[C@H](C(=O)[*:2])C3; dTrp(2-Me) = Cc1[nH]c2ccccc2c1C[C@@H](N)C(=O)O; azaPhe = O=C(N(Cc1ccccc1)N[*:1])[*:2]; azaLeu = CC(C)CN(N[*:1])C(=O)[*:2]; azaGly = NNC(=O)O
# Experiments:
# [1] = Antiangiogenic effect in […] mouse microvascular choroid explants assessed as choroid sprouting at 10^-7 M after 4 days (reference value: 53%); type: functional
# [2] = target: Growth hormone secretagogue receptor type 1 (Homo sapiens, UniProt Q92847); assay: Displacement of [125I]ghrelin expressed in LLC-PK1 cells incubated for 1 hr by gamma counting method; type: cell-based
# Sequence of Growth hormone secretagogue receptor type 1 (Q92847 whole entry): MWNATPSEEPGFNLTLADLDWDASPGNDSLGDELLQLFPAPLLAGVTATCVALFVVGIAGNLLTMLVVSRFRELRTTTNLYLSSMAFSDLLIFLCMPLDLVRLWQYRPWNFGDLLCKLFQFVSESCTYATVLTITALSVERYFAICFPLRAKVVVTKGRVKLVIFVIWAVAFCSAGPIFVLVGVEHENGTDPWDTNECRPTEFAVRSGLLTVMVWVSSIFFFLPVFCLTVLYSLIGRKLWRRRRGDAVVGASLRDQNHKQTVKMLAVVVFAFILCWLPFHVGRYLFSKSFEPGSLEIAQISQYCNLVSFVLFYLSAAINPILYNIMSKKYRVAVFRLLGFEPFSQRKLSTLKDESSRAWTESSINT
# In short: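 Membranes from LLC-PK1 cells transiently transfected with GHS-R1a (CaPO₄; harvested 24 h later; freeze/thaw lysis, 10000g), 10 μg protein/tube. Incubated with ¹²⁵I-ghrelin (40,000 cpm) and competitor 10⁻¹² to 10⁻⁵ M, 1 h at RT, in Tris/MgCl₂/EDTA/bacitracin buffer pH 7.3. Nonspecific binding set with 10⁻⁵ M competitor. Bound separated by filtration on PEI-soaked GF/C filters, gamma counted.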
# Platelet glycoprotein 4 = Platelet glycoprotein 4 (Rattus norvegicus, UniProt Q07969); assay: Displacement of photoactivatable [125I]-Tyr-Bpa-Ala-Hexarelin from CD36 in Sprague-Dawley rat cardiac membranes incubated for 60 mins by densitometry; type: cell membranes, Membrane
# Sequence of Platelet glycoprotein 4 (Q07969 whole entry): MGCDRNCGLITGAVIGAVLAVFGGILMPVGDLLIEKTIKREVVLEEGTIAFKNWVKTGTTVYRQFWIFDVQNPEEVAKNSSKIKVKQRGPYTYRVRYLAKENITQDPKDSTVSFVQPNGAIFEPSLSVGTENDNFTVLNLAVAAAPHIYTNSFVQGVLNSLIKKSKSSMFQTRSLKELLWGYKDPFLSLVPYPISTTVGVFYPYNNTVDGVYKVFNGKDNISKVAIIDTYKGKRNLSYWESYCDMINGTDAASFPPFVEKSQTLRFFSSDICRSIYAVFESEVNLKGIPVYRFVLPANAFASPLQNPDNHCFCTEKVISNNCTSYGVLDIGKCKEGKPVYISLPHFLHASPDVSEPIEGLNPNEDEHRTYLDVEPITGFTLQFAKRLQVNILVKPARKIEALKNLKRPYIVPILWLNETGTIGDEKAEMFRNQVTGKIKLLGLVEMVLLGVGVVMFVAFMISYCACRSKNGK
IC50 [2] [µM],IC50 (Platelet glycoprotein 4) [µM],SMILES,Activity [1] [%]
> 10,> 10,CC(C)CN(NC(=O)[C@H](N)Cc1c[nH]c2ccccc12)C(=O)N[C@@H](Cc1c[nH]c2ccccc12)C(N)=O,47
> 10,42.7,C[C@H](N)C(=O)NN(Cc1ccccc1)C(=O)N[C@@H](C)C(=O)N[C@@H](Cc1c[nH]c2ccccc12)C(=O)N[C@H](Cc1ccccc1)C(=O)N[C@@H](CCCCN)C(N)=O (H-A[azaPhe]AW[dF]K-NH2),28
–,6.06,C[C@H](N)C(=O)N[C@H](Cc1c[nH]c2ccccc12)C(=O)NNC(=O)N[C@@H](Cc1c[nH]c2ccccc12)C(=O)N[C@H](Cc1ccccc1)C(=O)N[C@@H](CCCCN)C(N)=O (H-A[dW][azaGly]W[dF]K-NH2),72
–,7.59,CC(C)CN(NC(=O)[C@@H](Cc1c[nH]c2ccccc12)NC(=O)[C@@H](N)Cc1cnc[nH]1)C(=O)N[C@@H](Cc1c[nH]c2ccccc12)C(=O)N[C@H](Cc1ccccc1)C(=O)N[C@@H](C)C(N)=O (H-H[dW][azaLeu]W[dF]A-NH2),25
0.75,1.11,Cc1[nH]c2ccccc2c1C[C@@H](NC(=O)[C@@H]1Cc2cccc3c2N1C(=O)[C@@H](N)CC3)C(=O)N[C@H](CCCCN)C(=O)N[C@@H](Cc1c[nH]c2ccccc12)C(=O)N[C@H](Cc1ccccc1)C(=O)N[C@@H](CCCCN)C(N)=O (Haic-[dTrp(2-Me)][dK]W[dF]K-NH2),3

SMILES,IC50 [2] [µM],IC50 (Platelet glycoprotein 4) [µM],Activity [1] [%]
C[C@H](N)C(=O)N[C@H](Cc1c[nH]c2ccccc12)C(=O)N[C@@H](C)C(=O)NN(Cc1ccccc1)C(=O)N[C@H](Cc1ccccc1)C(=O)N[C@@H](CCCCN)C(N)=O (H-A[dW]A[azaPhe][dF]K-NH2),> 10,7.58,105
